A short description of test [1]: Displacement of [3H]YM-09151-2 from human dopamine D4.2 receptor in membrane suspensions by liquid scintillation counter.
The nature of test [2]: Displacement of [3H]prazosin from adrenergic alpha1 receptor in ICR mouse brain homogenate. Format: tissue-based. The method in brief:
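Brain tissue was homogenized in 19 vol. of 50 mM Tris–HCl pH 7.5 and centrifuged at 40,000g for 15 min, then the pellet was washed once and resuspended in 24 vol. buffer. Homogenate (about 400 protein) was incubated with [3H]prazosin (0.05–1 nM) for 1 h at 20 °C. Binding was ended by rapid filtration, with filter-bound radioactivity counted by liquid scintillation.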
Background: Displacement assays read how much labelled ligand stays bound in the presence of the test substance.

Test [3] concerns the target D(2) dopamine receptor (Homo sapiens, UniProt P14416). Nature of the test: Displacement of [3H]YM-09151-2 from human dopamine D2S receptor in membrane suspensions by liquid scintillation counter.
The species entered for test [4] is Homo sapiens. Kind of test: Selectivity ratio of Ki for human dopamine D2S receptor to Ki for human dopamine D4.2 receptor.

Where only a bound is given, the exact number is not on record here.

Chain of D(2) dopamine receptor (P14416 whole entry): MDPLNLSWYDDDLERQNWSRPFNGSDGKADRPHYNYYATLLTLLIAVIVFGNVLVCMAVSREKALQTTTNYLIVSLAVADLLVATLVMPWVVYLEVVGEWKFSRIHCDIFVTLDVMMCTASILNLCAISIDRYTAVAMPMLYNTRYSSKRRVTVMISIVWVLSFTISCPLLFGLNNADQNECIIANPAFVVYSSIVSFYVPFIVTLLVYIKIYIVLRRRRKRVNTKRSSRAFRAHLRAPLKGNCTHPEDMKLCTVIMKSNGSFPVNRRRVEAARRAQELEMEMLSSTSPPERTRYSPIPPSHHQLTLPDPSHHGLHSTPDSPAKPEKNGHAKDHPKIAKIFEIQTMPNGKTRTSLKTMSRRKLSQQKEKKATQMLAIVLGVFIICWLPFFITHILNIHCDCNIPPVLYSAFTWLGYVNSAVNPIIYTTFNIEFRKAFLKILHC

Consider `Cc1ccc(N2CCN(C[C@H]3C[C@@H]3c3ccccc3)CC2)c(C)c1`, for which the results for the inhibitory constant (Ki) in test [1] and in test [2] were 130 nM and 432 nM, respectively.
As to `Cc1ccc(N2CCN(C[C@H]3C[C@]3(C)c3ccccc3)CC2)c(C)c1`, the figures for the Ki in test [3], in test [1] and in test [2] were > 10000 nM, 236 nM and 906 nM, respectively. Besides, the Ratio Ki in test [4] is > 42.
The like results for `Cc1ccc(N2CCN([C@H](C)[C@H]3C[C@]3(C)c3ccccc3)CC2)c(C)c1` were, in that order, > 10000 nM, 4660 nM, 401 nM and > 2.1.
The like results for `Cc1ccc(N2CCN([C@@H](C)[C@H]3C[C@]3(C)c3ccccc3)CC2)c(C)c1` were, in that order, > 10000 nM, 4190 nM, 250 nM and > 2.4.
Consider `Cc1ccc(N2CCN(C[C@@H]3C[C@@H]3c3ccccc3)CC2)c(C)c1`, for which the Ki (usually the equilibrium dissociation constant of an inhibitor or competing ligand from its target) in test [1] turned out to be 2050 nM; in test [2] it was 537 nM.
Take `O=C(CCCN1CCC(O)(c2ccc(Cl)cc2)CC1)c1ccc(F)cc1` [HALOPERIDOL]: in test [1], the Ki is 9.32 nM. In other words, the single-digit nanomolar range.
Take `Cc1ccc(N2CCN(C[C@H]3C[C@H]3c3ccccc3)CC2)c(C)c1`: the Ki in test [1] amounted to 897 nM; in test [2], 521 nM.
